Measured values reported in ChEMBL document CHEMBL4350961, “Discovery of Pyrrolo[3,2- d]pyrimidin-4-one Derivatives as a New Class of Potent and Cell-Active Inhibitors of P300/CBP-Associated Factor Bromodomain” (J Med Chem, 2019).
Active and inactive are the calls of the source.

Columns and labels:
[1] = molecular target: ATPase family AAA domain-containing protein 2B (Homo sapiens) (UniProt Q9ULI0); assay: Binding affinity to human partial length ATAD2B (Q955 to R1082 residues) expressed in bacterial expression system at 1 uM by BROMOscan assay
Outline: (§1)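 BROMOscan bromodomain cross-screen run by an outside service, compound at 1 µM against 32 recombinant bromodomains. Binding given as percent of control.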

[2] = molecular target: Bromodomain-containing protein 4 (Homo sapiens) (UniProt O60885); assay: Binding affinity to human partial length BRD4 bromodomain 1 long isoform (N44 to E168 residues) expressed in bacterial expression system at 1 uM by BROMOscan assay; outline: as §1
[3] = molecular target: Transcription intermediary factor 1-alpha (Homo sapiens) (UniProt O15164); assay: Binding affinity to human partial length TRIM24 (P790 to P977 residues) expressed in bacterial expression system at 1 uM by BROMOscan assay; outline: as §1
[4] = molecular target: Serine/threonine-protein kinase Chk1 (Homo sapiens) (UniProt O14757); assay: Inhibition of recombinant full length human CHK1 at 10 uM using KKKVSRSGLYRSPSMPENLNRPR as substrate measured after 40 mins in presence of [gamma33P]ATP by scintillation counting method
[5] = molecular target: Proto-oncogene tyrosine-protein kinase Src (Homo sapiens) (UniProt P12931); assay: Inhibition of recombinant full-length human SRC at 10 uM using Cdc2 peptide as substrate measured after 40 mins in presence of [gamma33P]ATP by scintillation counting method
[6] = molecular target: Ephrin type-A receptor 1 (Homo sapiens) (UniProt P21709); assay: Inhibition of recombinant human EphA1 (568 to end residues) at 10 uM using KKKSPGEYVNIEF as substrate measured after 40 mins in presence of [gamma33P]ATP by scintillation counting method
[7] = molecular target: Ephrin type-A receptor 5 (Homo sapiens) (UniProt P54756); assay: Inhibition of recombinant human EphA5 (655 to 956 residues) at 10 uM using poly(Glu, Tyr) 4:1 as substrate measured after 40 mins in presence of [gamma33P]ATP by scintillation counting method
[8] = molecular target: Vascular endothelial growth factor receptor 1 (Homo sapiens) (UniProt P17948); assay: Inhibition of recombinant human Flt1 (783 to end residues) at 10 uM using KKKSPGEYVNIEFG as substrate measured after 40 mins in presence of [gamma33P]ATP by scintillation counting method
[9] = molecular target: Tyrosine-protein kinase HCK (Homo sapiens) (UniProt P08631); assay: Inhibition of recombinant human HCK (230 to 497 residues) at 10 uM using Cdc2 peptide as substrate measured after 40 mins in presence of [gamma33P]ATP by scintillation counting method
[10] = molecular target: Tyrosine-protein kinase Lyn (Homo sapiens) (UniProt P07948); assay: Inhibition of recombinant full-length human Lyn at 10 uM using poly(Glu, Tyr) 4:1 as substrate measured after 40 mins in presence of [gamma33P]ATP by scintillation counting method
[11] = molecular target: Mitogen-activated protein kinase 1 (Homo sapiens) (UniProt P28482); assay: Inhibition of recombinant full-length human MAPK1 at 10 uM using myelin basic protein as substrate measured after 40 mins in presence of [gamma33P]ATP by scintillation counting method
[12] = molecular target: Mitogen-activated protein kinase kinase kinase 2 (Homo sapiens) (UniProt Q9Y2U5); assay: Inhibition of recombinant full-length human MEKK2 at 10 uM using myelin basic protein as substrate measured after 40 mins in presence of [gamma33P]ATP by scintillation counting method
[13] = molecular target: Mitogen-activated protein kinase kinase kinase 3 (Homo sapiens) (UniProt Q99759); assay: Inhibition of recombinant full-length human MEKK3 at 10 uM using myelin basic protein as substrate measured after 40 mins in presence of [gamma33P]ATP by scintillation counting method
[14] = molecular target: Mitogen-activated protein kinase kinase kinase 11 (Homo sapiens) (UniProt Q16584); assay: Inhibition of human MLK3 at 10 uM by radiometric method
Outline: (§2)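 Kinase panel of 422 kinases screened by Eurofins KinaseProfiler at a single test-compound concentration of 10 µM.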

[15] = molecular target: Serine/threonine-protein kinase PAK 4 (Homo sapiens) (UniProt O96013); assay: Inhibition of recombinant human PAK4 (295 to end residues) at 10 uM using myelin basic protein as substrate measured after 40 mins in presence of [gamma33P]ATP by scintillation counting method
[16] = molecular target: Protein kinase C delta type (Homo sapiens) (UniProt Q05655); assay: Inhibition of recombinant human PKCdelta (2 to end residues) at 10 uM using ERMRPRKRQGSVRRRV as substrate measured after 40 mins in presence of [gamma33P]ATP by scintillation counting method
[17] = test system: Serine/threonine-protein kinase N1 (Homo sapiens), Q16512 [V901I]; assay: Inhibition of human PRK1 V901I mutant (498 to end residues) using KKLNRTLSFAEPG as substrate measured after 40 mins in presence of [gamma33P]ATP by scintillation counting method; outline: as §2
[18] = molecular target: Proto-oncogene tyrosine-protein kinase receptor Ret (Homo sapiens) (UniProt P07949); assay: Inhibition of human Ret (658 to end residues) using KKKSPGEYVNIEFG as substrate measured after 40 mins in presence of [gamma33P]ATP by scintillation counting method; outline: as §2
[19] = molecular target: Macrophage-stimulating protein receptor (Homo sapiens) (UniProt Q04912); assay: Inhibition of human Ron (983 to end residues) using GGMEDIYFEFMGGKKK as substrate measured after 40 mins in presence of [gamma33P]ATP by scintillation counting method; outline: as §2
[20] = molecular target: Serine/threonine-protein kinase 32C (Homo sapiens) (UniProt Q86UX6); assay: Inhibition of recombinant full-length human STK32C at 10 uM using casein as substrate measured after 120 mins in presence of [gamma33P]ATP by scintillation counting method
[21] = test system: Angiopoietin-1 receptor (Homo sapiens), Q02763 [Q939H,Q940H,Y897S]; assay: Inhibition of human Tie2 Q939H/Q940H/Y897S mutant (771 to end residues) using EFPIYDFLPAKKK as substrate measured after 40 mins in presence of [gamma33P]ATP by scintillation counting method
[22] = molecular target: NT-3 growth factor receptor (Homo sapiens) (UniProt Q16288); assay: Inhibition of human TrkC (510 to end residues) using GEEPLYWSFPAKKK as substrate measured after 40 mins in presence of [gamma33P]ATP by scintillation counting method
[23] = molecular target: Tyrosine-protein kinase Yes (Homo sapiens) (UniProt P07947); assay: Inhibition of recombinant full-length human Yes at 10 uM using poly(Glu, Tyr) 4:1 as substrate measured after 40 mins in presence of [gamma33P]ATP by scintillation counting method
[24] = molecular target: Phosphatidylinositol 3-kinase C2 domain-containing subunit gamma (Homo sapiens) (UniProt O75747); assay: Inhibition of recombinant human PI3KC2gamma (468 to 1203 residues) at 10 uM using phosphatidylinositol as substrate measured after 40 mins by HTRF assay

Chain of Tyrosine-protein kinase Yes (Homo sapiens) (P07947 2-543 limits assumed): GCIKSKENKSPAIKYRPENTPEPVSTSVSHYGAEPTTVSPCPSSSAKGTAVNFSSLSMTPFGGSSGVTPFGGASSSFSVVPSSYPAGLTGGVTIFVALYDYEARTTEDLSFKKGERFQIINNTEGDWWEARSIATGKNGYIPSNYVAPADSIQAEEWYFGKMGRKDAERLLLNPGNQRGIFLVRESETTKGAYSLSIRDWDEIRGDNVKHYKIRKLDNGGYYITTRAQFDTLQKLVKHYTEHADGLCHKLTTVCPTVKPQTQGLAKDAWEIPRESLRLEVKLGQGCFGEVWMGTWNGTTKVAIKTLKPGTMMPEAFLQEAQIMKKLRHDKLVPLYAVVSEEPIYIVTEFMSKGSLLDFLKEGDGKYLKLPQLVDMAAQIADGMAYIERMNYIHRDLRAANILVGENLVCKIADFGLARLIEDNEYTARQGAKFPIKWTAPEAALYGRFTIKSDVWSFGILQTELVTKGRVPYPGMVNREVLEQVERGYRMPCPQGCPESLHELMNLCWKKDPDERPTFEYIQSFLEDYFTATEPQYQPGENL
Chain of Mitogen-activated protein kinase 1 (Homo sapiens) (P28482 whole entry): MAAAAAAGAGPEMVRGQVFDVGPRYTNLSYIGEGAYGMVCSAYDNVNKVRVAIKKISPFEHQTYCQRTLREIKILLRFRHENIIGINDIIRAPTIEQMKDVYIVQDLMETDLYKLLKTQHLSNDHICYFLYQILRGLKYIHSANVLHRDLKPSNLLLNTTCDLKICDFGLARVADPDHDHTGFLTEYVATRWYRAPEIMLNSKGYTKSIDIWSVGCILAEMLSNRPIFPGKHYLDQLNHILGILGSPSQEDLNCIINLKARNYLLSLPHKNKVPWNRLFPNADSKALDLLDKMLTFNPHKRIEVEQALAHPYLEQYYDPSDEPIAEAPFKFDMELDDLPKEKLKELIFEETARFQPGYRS
Chain of Serine/threonine-protein kinase PAK 4 (Homo sapiens) (O96013 whole entry, looked up): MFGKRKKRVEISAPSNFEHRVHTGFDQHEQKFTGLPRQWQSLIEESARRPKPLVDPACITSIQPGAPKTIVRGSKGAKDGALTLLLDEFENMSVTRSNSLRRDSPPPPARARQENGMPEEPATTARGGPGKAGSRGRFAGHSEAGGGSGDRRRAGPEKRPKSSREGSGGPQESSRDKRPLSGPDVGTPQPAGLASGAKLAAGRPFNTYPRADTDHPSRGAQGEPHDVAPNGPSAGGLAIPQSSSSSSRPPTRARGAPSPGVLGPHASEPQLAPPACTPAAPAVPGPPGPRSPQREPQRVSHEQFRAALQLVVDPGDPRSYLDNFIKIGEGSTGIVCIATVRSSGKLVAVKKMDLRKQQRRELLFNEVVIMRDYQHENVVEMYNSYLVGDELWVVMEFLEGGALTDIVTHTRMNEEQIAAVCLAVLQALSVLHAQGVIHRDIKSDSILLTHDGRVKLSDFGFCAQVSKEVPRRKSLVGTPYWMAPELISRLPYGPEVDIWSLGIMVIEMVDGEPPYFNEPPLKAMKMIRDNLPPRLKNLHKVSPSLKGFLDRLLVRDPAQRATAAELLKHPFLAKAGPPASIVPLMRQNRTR
Chain of Mitogen-activated protein kinase kinase kinase 2 (Homo sapiens) (Q9Y2U5 whole entry): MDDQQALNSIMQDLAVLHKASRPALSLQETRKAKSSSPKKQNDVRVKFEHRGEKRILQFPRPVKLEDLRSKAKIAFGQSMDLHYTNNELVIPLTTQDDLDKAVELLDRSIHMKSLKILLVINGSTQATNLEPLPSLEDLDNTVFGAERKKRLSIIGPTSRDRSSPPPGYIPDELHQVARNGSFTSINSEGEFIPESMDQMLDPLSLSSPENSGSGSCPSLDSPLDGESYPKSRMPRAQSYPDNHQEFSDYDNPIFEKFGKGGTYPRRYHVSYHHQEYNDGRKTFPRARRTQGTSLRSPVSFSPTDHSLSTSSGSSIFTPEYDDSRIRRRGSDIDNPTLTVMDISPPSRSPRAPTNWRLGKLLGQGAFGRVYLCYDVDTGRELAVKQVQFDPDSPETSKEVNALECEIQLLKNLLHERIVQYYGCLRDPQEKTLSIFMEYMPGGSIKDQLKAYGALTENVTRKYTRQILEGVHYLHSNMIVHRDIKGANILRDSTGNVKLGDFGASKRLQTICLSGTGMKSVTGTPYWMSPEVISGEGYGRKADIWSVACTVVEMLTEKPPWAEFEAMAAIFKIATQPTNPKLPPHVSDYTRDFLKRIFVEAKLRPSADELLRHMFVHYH
Chain of Mitogen-activated protein kinase kinase kinase 11 (Homo sapiens) (Q16584 whole entry, looked up): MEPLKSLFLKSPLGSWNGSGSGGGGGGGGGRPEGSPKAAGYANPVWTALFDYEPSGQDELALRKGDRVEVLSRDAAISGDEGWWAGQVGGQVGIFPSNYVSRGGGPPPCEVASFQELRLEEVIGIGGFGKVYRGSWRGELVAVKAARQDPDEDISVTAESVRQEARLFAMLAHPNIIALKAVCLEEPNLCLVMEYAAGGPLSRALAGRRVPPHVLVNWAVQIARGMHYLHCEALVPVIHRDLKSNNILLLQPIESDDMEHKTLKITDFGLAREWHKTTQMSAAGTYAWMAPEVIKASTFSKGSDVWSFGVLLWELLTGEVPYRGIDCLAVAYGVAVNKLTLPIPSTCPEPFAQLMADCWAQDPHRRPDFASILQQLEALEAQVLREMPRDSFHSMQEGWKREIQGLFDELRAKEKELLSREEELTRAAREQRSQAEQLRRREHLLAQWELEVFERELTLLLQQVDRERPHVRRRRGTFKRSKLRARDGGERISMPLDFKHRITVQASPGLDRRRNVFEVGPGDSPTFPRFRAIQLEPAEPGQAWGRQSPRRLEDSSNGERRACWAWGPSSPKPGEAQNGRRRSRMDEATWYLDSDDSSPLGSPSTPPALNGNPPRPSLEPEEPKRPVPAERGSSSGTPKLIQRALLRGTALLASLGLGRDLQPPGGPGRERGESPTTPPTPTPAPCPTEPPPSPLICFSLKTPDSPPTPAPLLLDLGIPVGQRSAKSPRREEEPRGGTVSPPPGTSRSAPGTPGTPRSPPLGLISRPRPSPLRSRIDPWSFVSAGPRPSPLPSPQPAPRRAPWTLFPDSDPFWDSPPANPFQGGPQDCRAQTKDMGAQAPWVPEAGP
Chain of Vascular endothelial growth factor receptor 1 (Homo sapiens) (P17948 whole entry, the tested form may be a part): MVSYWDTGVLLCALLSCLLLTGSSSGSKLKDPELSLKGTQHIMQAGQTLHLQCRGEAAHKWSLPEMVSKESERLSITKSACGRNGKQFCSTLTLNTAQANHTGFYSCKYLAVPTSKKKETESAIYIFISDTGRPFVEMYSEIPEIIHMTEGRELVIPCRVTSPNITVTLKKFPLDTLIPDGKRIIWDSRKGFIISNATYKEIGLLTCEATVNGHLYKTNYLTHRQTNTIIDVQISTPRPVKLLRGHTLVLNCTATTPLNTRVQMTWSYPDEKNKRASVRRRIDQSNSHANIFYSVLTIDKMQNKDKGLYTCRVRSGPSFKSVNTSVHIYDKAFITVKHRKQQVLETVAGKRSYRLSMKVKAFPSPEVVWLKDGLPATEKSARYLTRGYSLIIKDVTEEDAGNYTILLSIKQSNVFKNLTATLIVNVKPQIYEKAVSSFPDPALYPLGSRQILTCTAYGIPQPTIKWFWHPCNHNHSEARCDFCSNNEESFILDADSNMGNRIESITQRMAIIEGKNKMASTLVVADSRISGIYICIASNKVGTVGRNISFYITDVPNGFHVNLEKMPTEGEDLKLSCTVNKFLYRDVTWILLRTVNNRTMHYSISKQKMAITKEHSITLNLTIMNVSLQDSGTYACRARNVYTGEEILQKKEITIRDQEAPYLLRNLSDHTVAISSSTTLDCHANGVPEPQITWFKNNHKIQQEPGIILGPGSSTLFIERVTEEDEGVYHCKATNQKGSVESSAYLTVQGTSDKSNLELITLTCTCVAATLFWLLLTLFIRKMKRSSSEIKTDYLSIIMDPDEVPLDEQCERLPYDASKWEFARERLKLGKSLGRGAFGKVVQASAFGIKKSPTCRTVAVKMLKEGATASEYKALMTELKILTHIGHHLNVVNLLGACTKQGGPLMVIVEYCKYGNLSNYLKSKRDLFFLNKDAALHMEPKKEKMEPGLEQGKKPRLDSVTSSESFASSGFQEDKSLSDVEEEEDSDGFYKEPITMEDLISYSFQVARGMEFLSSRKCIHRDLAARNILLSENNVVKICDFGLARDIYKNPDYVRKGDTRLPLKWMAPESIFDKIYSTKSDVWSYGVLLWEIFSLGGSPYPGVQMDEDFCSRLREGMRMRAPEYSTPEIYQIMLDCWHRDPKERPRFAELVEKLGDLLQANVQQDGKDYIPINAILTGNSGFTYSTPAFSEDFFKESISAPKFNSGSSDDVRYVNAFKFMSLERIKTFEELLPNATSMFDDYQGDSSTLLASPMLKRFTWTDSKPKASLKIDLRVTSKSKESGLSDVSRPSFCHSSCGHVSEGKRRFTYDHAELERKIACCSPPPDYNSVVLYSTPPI
Chain of Tyrosine-protein kinase Lyn (Homo sapiens) (P07948 2-512 limits assumed): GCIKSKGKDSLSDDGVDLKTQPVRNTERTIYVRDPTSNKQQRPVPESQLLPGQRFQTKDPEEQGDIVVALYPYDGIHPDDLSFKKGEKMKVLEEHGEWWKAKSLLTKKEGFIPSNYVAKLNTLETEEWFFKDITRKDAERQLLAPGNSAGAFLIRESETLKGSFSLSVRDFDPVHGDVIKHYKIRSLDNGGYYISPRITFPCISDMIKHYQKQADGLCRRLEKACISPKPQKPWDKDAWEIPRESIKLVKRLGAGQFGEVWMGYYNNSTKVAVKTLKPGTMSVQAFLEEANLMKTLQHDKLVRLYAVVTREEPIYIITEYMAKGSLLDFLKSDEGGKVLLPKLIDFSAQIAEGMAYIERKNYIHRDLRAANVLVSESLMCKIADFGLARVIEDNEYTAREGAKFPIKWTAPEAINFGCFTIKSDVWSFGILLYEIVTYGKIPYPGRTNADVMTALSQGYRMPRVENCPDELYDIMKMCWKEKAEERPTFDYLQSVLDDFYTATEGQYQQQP

CN1C[C@H](Nc2nc3cc[nH]c3c(=O)n2C)C[C@H](c2ccc3c(c2)OCCO3)C1
inactive: Activity [1] | Activity [2] | Activity [3] | inhibition [4] | inhibition [5] | inhibition [6] | inhibition [7] | inhibition [8] | inhibition [9] | inhibition [10] | inhibition [11] | inhibition [12] | inhibition [13] | inhibition [14] | inhibition [15] | inhibition [16] | inhibition [17] | inhibition [18] | inhibition [19] | inhibition [20] | inhibition [21] | inhibition [22] | inhibition [23] | inhibition [24]
